Measured values from ChEMBL document CHEMBL1142211 (Antimicrob Agents Chemother, 2007).
In brackets after ≈: the same amount, converted by molar mass. Activity calls are given as the source filed them.

Assays:
[1] = tested on: Mycobacterium tuberculosis; experiment: Antimicrobial activity against Mycobacterium tuberculosis H37Rv in 7H9 broth; format: functional
How it was run: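 Broth microdilution against H37Rv over 256 to 0.01 mg/liter. MIC is the lowest concentration with no visible turbidity.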

[2] = tested on: Mycobacterium tuberculosis; experiment: Antimicrobial activity against Mycobacterium tuberculosis H37Rv infected in mouse J774A.1 macrophages; format: functional
How it was run: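 J774A.1 macrophages were infected with H37Rv (MOI 1:8, macrophage:bacilli) and exposed to drug at 32 to 0.5 mg/liter for 3 days. Intracellular MIC is the minimal concentration giving a static effect after 3 days. Efficacy is the log10 CFU/ml reduction over the assay period.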

[3] = tested on: Mycobacterium tuberculosis; experiment: Antimicrobial activity against Mycobacterium tuberculosis […] on day 7; format: functional
How it was run: (§1)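 H37Rv broth cultures were incubated with a range of drug concentrations. Viable CFU were counted by plating on Middlebrook 7H11 agar after 1, 7 and 14 days. Bactericidal effect is calculated against the initial inoculum before drug addition, as the mean of triplicates.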

[4] = tested on: Mycobacterium tuberculosis; experiment: Bactericidal activity in Mycobacterium tuberculosis H37Rv on day 1; format: functional, organism-based; how it was run: as §1
[5] = tested on: Mycobacterium tuberculosis; experiment: Bactericidal activity in Mycobacterium tuberculosis H37Rv on day 7; format: functional; how it was run: as §1
[6] = tested on: Mycobacterium tuberculosis; experiment: Bactericidal activity in Mycobacterium tuberculosis H37Rv on day 14; format: functional, organism-based; how it was run: as §1
[7] = Cmax in BALB/c mouse at 37.5 to 2400 mg/kg, po; format: ADME, organism-based; set-up: dose 37.5-2400 mg/kg, route oral; settings: in vivo
How it was run: (§2)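 Uninfected mice received single ascending oral gavage doses as suspensions in 0.25% (wt/vol) carboxymethylcellulose at 10 ml/kg. Plasma was taken by retro-orbital puncture from 0.08 to 50 h after dosing, with 3 animals per time point. Drug was measured by HPLC-UV or LCMS, and parameters were derived by noncompartmental analysis.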

[8] = AUC(0-infinity) in BALB/c mouse at 37.5 to 2400 mg/kg, po; format: ADME, organism-based; set-up: dose 37.5-2400 mg/kg, route oral; settings: plasma; how it was run: as §2
[9] = Cmax in BALB/c mouse at 6 to 400 mg/kg, po; format: ADME, organism-based; set-up: dose 6-400 mg/kg, route oral; settings: in vivo; how it was run: as §2
[10] = AUC(0-infinity) in BALB/c mouse at 6 to 400 mg/kg, po; format: ADME, organism-based; set-up: dose 6-400 mg/kg, route oral; settings: plasma; how it was run: as §2
Mus musculus [11] = experiment: Drug level in Mycobacterium tuberculosis infected BALB/c mouse model at 38 to 19000 mg/kg, po; format: ADME, organism-based; set-up: dose 38-19000 mg/kg, route oral; settings: in vivo
[12] = tested on: Mycobacterium tuberculosis; experiment: Reduction of Mycobacterium tuberculosis H37Rv in orally dosed BALB/c mouse lung; format: functional
How it was run: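 BALB/c mice were infected by low-dose aerosol with H37Rv. Oral dosing started 4 weeks later and ran for 4 weeks (3 weeks for one agent), using fractionated regimens with 3 mice per regimen and saline controls. Lungs were homogenized 24 h after the end of treatment and plated on 7H11 agar with 10% ADC at 37°C in 5% CO2 for 3 weeks. The read-out is log10 CFU/lung.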

Plasma = experiment: Fraction unbound ligand in mouse plasma at 0.01 to 10 mg/litre; format: ADME, cell-free
How it was run: (§3)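 Mouse plasma protein binding was measured by equilibrium dialysis across cellulose acetate membranes (12,000 to 14,000 MW cutoff). Drug was quantified by HPLC-UV or LCMS. Each concentration was run in duplicate and the mean reported.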

[13] = Half life in BALB/c mouse at 37.5 to 2400 mg/kg, po; format: ADME, organism-based; set-up: dose 37.5-2400 mg/kg, route oral; settings: in vivo
[14] = Ratio of fraction AUC in Mycobacterium tuberculosis infected BALB/c mouse to MIC in Mycobacterium tuberculosis infected BALB/c mouse model at 225 to 115000 mg/kg, po; format: ADME, organism-based; set-up: dose 225-115000 mg/kg, route oral; settings: in vivo
How it was run: (§4)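 Free Cmax and free AUC were derived from single-dose mouse plasma PK after conversion to unbound concentrations using each agent's binding equation, then divided by the broth MIC. Values for the fractionation regimens were estimated from the dose relationship.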

[15] = Ratio of fraction Cmax in Mycobacterium tuberculosis infected BALB/c mouse to MIC in Mycobacterium tuberculosis infected BALB/c mouse model at 225 to 115000 mg/kg, po; format: ADME, organism-based; set-up: dose 225-115000 mg/kg, route oral; settings: in vivo; how it was run: as §4
Mus musculus [16] = experiment: Drug level in Mycobacterium tuberculosis infected BALB/c mouse model at 225 to 115000 mg/kg, po; format: ADME, organism-based; set-up: dose 225-115000 mg/kg, route oral; settings: in vivo
[17] = Toxicity in Mycobacterium tuberculosis infected BALB/c mouse model at 225 to 115000 mg/kg, po; format: organism-based; set-up: dose 225-115000 mg/kg, route oral; settings: in vivo
[18] = Fraction unbound ligand in mouse plasma at 0.01 to 50 mg/litre; format: ADME, cell-free; how it was run: as §3
[19] = Cmax in BALB/c mouse at 5 to 1000 mg/kg, po; format: ADME, organism-based; set-up: dose 5-1000 mg/kg, route oral; settings: in vivo; how it was run: as §2
[20] = AUC(0-infinity) in BALB/c mouse at 5 to 1000 mg/kg, po; format: ADME, organism-based; set-up: dose 5-1000 mg/kg, route oral; settings: plasma; how it was run: as §2
[21] = Half life in BALB/c mouse at 5 to 1000 mg/kg, po; format: ADME, organism-based; set-up: dose 5-1000 mg/kg, route oral; settings: in vivo; how it was run: as §2
[22] = Ratio of fraction AUC in Mycobacterium tuberculosis infected BALB/c mouse to MIC in Mycobacterium tuberculosis infected BALB/c mouse model at 31 to 50000 mg/kg, po; format: functional; settings: dose mg/kg 31-50000
How it was run: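 Estimated from oral single-ascending-dose PK in uninfected BALB/c mice (gavage, 0.25% CMC suspension; plasma sampled 0.08–50 h, 3 mice/time point; HPLC-UV/LCMS). Total AUC0-∞ was made unbound using a protein-binding fit from mouse-plasma equilibrium dialysis, then divided by broth MIC over 576 h/24 h (SPX: 432 h/24 h). Values were interpolated from dose relationships for dose-fractionation regimens in aerosol-infected mice.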

[23] = tested on: Mycobacterium tuberculosis; experiment: Ratio of fraction Cmax in Mycobacterium tuberculosis infected BALB/c mouse to MIC in Mycobacterium tuberculosis infected BALB/c mouse model at 31 to 50000 mg/kg, po; format: functional; settings: dose mg/kg 31-50000
How it was run: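 Unbound peak plasma level was divided by broth MIC. […] It was converted to free drug by a Boltzman fit of equilibrium-dialysis mouse plasma binding. Values for the fractionated regimens given to aerosol-infected mice were estimated from the dose–fCmax/MIC relationship.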

Mus musculus [24] = experiment: Drug level in Mycobacterium tuberculosis infected BALB/c mouse model at 31 to 50000 mg/kg, po; format: ADME, organism-based; set-up: dose 31-50000 mg/kg, route oral; settings: in vivo

Row | Structure (SMILES) | MIC [1] | MIC [2] | log10CFU/ml [3] | Activity [4] | Activity [6] | Cmax [7] | AUC(0-inf) [8] | Activity [5] | Log10 cfu [12] | further results
1 | O=C(O)c1cn(C2CC2)c2cc(N3CCNCC3)c(F)cc2c1=O [CIPROFLOXACIN] | 0.5 µg/mL (≈ 1.51 µM) | 4 µg/mL (≈ 12.1 µM) | 3 | Active | Active | 1200 ng/mL | 29000 ng·h/mL | – | – | log10CFU/ml [5]: 3.2
2 | COc1c(N2C[C@@H]3CCCN[C@@H]3C2)c(F)cc2c(=O)c(C(=O)O)cn(C3CC3)c12 [MOXIFLOXACIN] | 0.5 µg/mL (≈ 1.25 µM) | 1 µg/mL (≈ 2.49 µM) | 3 | Active | Active | – | – | Active | 3.2 | Cmax [9]: 380 ng/mL; AUC(0-inf) [10]: 25000 ng·h/mL; T>MIC (Mus musculus [11]): 0%; Fu (Plasma): 0.077
3 | CC1COc2c(N3CCN(C)CC3)c(F)cc3c(=O)c(C(=O)O)cn1c23 (configuration not stated) [OFLOXACIN] | 0.5 µg/mL (≈ 1.38 µM) | 2 µg/mL (≈ 5.53 µM) | 3 | Active | Active | 1700 ng/mL | 29000 ng·h/mL | Active | 1.5 | half-life [13]: 4.93 h; RatioAUC/MIC [14]: 2; Ratio [15]: 1; T>MIC (Mus musculus [16]): 0%; LD50 [17]: 3000 mg/kg
4 | C[C@@H]1CN(c2c(F)c(N)c3c(=O)c(C(=O)O)cn(C4CC4)c3c2F)C[C@H](C)N1 [SPARFLOXACIN] | 0.1 µg/mL (≈ 0.255 µM) | 2 µg/mL (≈ 5.1 µM) | 3 | Active | Active | – | – | Active | 1.4 | fraction unbound [18]: 0.26; Cmax [19]: 750 ng/mL; AUC(0-inf) [20]: 43000 ng·h/mL; half-life [21]: 9.8 h; RatioAUC/MIC [22]: 3; Ratio [23]: 4; T>MIC (Mus musculus [24]): 10%
